Reference: ChEMBL document CHEMBL1125740, “Heterocyclic quinones. 17. A new in vivo active antineoplastic drug: 6,7-bis(1-aziridinyl)-4-[[3-(N,N-dimethylamino)propyl]amino]-5,8- quinazolinedione” (J Med Chem, 1991)
“And” between values parts separate entries of the source, which are not always exact repeats. Equal values may be shown once.

Legend:
B16 = assay: Compound was evaluated in vivo for antitumor activity against […] B16 melanoma 2 after injecting the compound intravenously for optimal dose; assay type: functional, Mus musculus
[1] = Compound was evaluated in vivo for antitumor activity against Glasgow osteogenic sarcoma after injecting the compound intravenously for change in body weight.; assay type: functional, Mus musculus
In short: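 Glasgow osteogenic sarcoma in C57Bl/6-derived hosts: 30-60 mg fragments implanted sc by trocar on day 0. Drug given iv on days 3, 6 and 9, 7 mice per group. Tumors measured by caliper. Median tumor burden recorded on day 10. Body weight change per mouse recorded at nadir. Toxicity-related deaths counted.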

L1210 [2] = assay: Inhibitory activity against L1210 cell growth; assay type: functional, cell-based; details: Mus musculus
In short: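 L1210 cells were grown in RPMI 1640 with 2 mM glutamine and 20% heat-inactivated horse serum at 37 °C under 5% CO2. Drug was added in DMSO (0.5% final) to exponential cells seeded at 0.8×10^5 cells/mL. Coulter counts were done in triplicate at 48 h. IC50 was taken from a regression of probit % growth inhibition against log dose, from one experiment.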

M5076 = assay: Compound was evaluated in vivo for antitumor activity against M5076 after injecting the compound intravenously for optimal dose; assay type: functional, Mus musculus
L1210 [3] = assay: Compound was evaluated in vivo for antitumor activity after intraperitoneal administration against L1210(935) for total dose at an optimal dose of 0.5 mg/kg/injection at 1 day schedule.; assay type: functional, Mus musculus
In short: (§1)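 L1210 leukemia, maintained in DBA/2 mice, was given ip as 10⁵ cells on day 0 to F1 hybrid or strain-of-origin mice over 18 g, in groups of 8. Dosing was ip from day 1, and mortality was checked daily. Median day of death counts dying mice only. %ILS = 100×(treated − control median day of death)/control median. Tumor-free survivors were counted on day 60. Weight change is g/mouse at nadir.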

L1210 [4] = assay: Compound was evaluated in vivo for antitumor activity after intraperitoneal administration against L1210(935) for mortality range at an optimal dose of 0.25 mg/kg/injection at 1,4,7,11day schedule.; assay type: functional, Mus musculus; in short: as §1
L1210 [5] = assay: Compound was evaluated in vivo for antitumor activity after intraperitoneal administration against L1210(935) for mortality range at an optimal dose of 1 mg/kg/injection at 1 day schedule.; assay type: functional, Mus musculus; in short: as §1
L1210 [6] = assay: Compound was evaluated in vivo for antitumor activity after intraperitoneal administration against L1210(935) for median day of death at an optimal dose of 0.2 mg/kg/injection at 1-4 day schedule.; assay type: functional, Mus musculus; in short: as §1
L1210 [7] = assay: Compound was evaluated in vivo for antitumor activity after intraperitoneal administration against L1210(935) for total dose at an optimal dose of 0.25 mg/kg/injection at 1,4,7,11day schedule.; assay type: functional, Mus musculus; in short: as §1
L1210 [8] = assay: Compound was evaluated in vivo for antitumor activity after intraperitoneal administration against L1210(935) for tumor free survivors at an optimal dose of 0.1 mg/kg/injection at 1-4 day schedule.; assay type: functional, Mus musculus; in short: as §1
L1210 [9] = assay: Compound was evaluated in vivo for antitumor activity after intraperitoneal administration against L1210(935)for % increase in life span at an optimal dose of 0.25 mg/kg/injection at 1,4,7,11day schedule.; assay type: functional; details: Mus musculus, L1210, ip; in short: as §1
P388 [10] = assay: Compound was evaluated in vivo for antitumor activity after intraperitoneal administration against P388/L-PAM(12) for total dose at an optimal dose of 0.75 mg/kg/injection; assay type: functional, Mus musculus
P388 [11] = assay: Compound was evaluated in vivo for antitumor activity after intraperitoneal administration against P388 (1303) for % increase in life span at an optimal dose of 0.75 mg/kg/injection; assay type: functional; details: Mus musculus, P388, ip
P388 [12] = assay: Compound was evaluated in vivo for antitumor activity after intraperitoneal administration against P388 (1313) for mortality range at an optimal dose of 0.5 mg/kg/injection; assay type: functional, Mus musculus
P388 [13] = assay: Compound was evaluated in vivo for antitumor activity after intraperitoneal administration against P388 (1313) for total dose at an optimal dose of 0.25 mg/kg/injection; assay type: functional, Mus musculus
P388 [14] = assay: Compound was evaluated in vivo for antitumor activity after intraperitoneal administration against P388/L-PAM(14) for median day of death at an optimal dose of 0.5 mg/kg/injection at one day schedule.; assay type: functional, Mus musculus
P388 [15] = assay: Compound was evaluated in vivo for antitumor activity after intraperitoneal administration against P388/L-PAM(14) for mortality range at an optimal dose of 0.125 mg/kg/injection at 1,4,7,11 day schedule.; assay type: functional, Mus musculus
P388 [16] = assay: Compound was evaluated in vivo for antitumor activity after intraperitoneal administration against P388/L-PAM(14) for tumor free survivors at an optimal dose of 0.4 mg/kg/injection at 1,2,3,4 day schedule.; assay type: functional, Mus musculus
P388 [17] = assay: Compound was evaluated in vivo for antitumor activity after intraperitoneal administration against P388/L-PAM(12) for tumor free survivors at an optimal dose of 0.75 mg/kg/injection; assay type: functional, Mus musculus
P388 [18] = assay: Compound was evaluated in vivo for antitumor activity after intraperitoneal administration against P388 (1303) for median day of death at an optimal dose of 0.75 mg/kg/injection; assay type: functional, Mus musculus
P388 [19] = assay: Compound was evaluated in vivo for antitumor activity after intraperitoneal administration against P388/L-PAM(14) for total dose at an optimal dose of 0.5 mg/kg/injection at one day schedule.; assay type: functional, Mus musculus
P388 [20] = assay: Compound was evaluated in vivo for antitumor activity after intraperitoneal administration against P388/L-PAM(14) for total dose at an optimal dose of 1 mg/kg/injection; assay type: functional, Mus musculus
P388 [21] = assay: Compound was evaluated in vivo for antitumor activity after intraperitoneal administration against P388/L-PAM(14) for mortality range at an optimal dose of 1 mg/kg/injection; assay type: functional, Mus musculus
P388 [22] = assay: Compound was evaluated in vivo for antitumor activity after intraperitoneal administration against P388 (1313) for tumor free survivors at an optimal dose of 0.5 mg/kg/injection on day 60; assay type: functional, Mus musculus
P388 [23] = assay: Compound was evaluated in vivo for antitumor activity after intraperitoneal administration against P388 (1313) for median day of death at an optimal dose of 0.2 mg/kg/injection; assay type: functional, Mus musculus
P388 [24] = assay: Compound was evaluated in vivo for antitumor activity after intraperitoneal administration against P388 (1313) for % increase in life span at an optimal dose of 0.25 mg/kg/injection; assay type: functional; details: Mus musculus, P388, ip
P388 [25] = assay: Compound was evaluated in vivo for antitumor activity after intraperitoneal administration against P388 (1313) for % increase in life span at an optimal dose of 0.5 mg/kg/injection; assay type: functional; details: Mus musculus, P388, ip
[26] = Compound was evaluated in vivo for antitumor activity against colon adenocarcinoma 38 after injecting the compound intravenously for toxicity related death.; assay type: functional, Mus musculus
[27] = Compound was evaluated in vivo for antitumor activity against colon adenocarcinoma 38 after injecting the compound intravenously for median tumor burden; assay type: functional, Mus musculus
[28] = Compound was evaluated in vivo for antitumor activity against mammary adenocarcinoma 16/C after injecting the compound intravenously for median; assay type: functional, Mus musculus
[29] = Compound was evaluated in vivo for antitumor activity against mammary adenocarcinoma 16/C after injecting the compound intravenously for median tumor burden; assay type: functional, Mus musculus
In short: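 30-60 mg tumor fragments implanted sc by trocar on day 0 into C57Bl/6-derived hosts (B16) or C3H/He-derived hosts (16/C). Drug given iv on days 6, 9 and 13 (B16) or 6, 9 and 12 (16/C), 10 mice per group. Tumors measured by caliper. T/C % taken from median tumor burden of treated vs control groups on day 15 (B16) or day 14 (16/C). Body weight change per mouse recorded at nadir.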

SMILES: CN(C)CCCNc1ncnc2c1C(=O)C(N1CC1)=C(N1CC1)C2=O
- Optimal dose (B16): 0.2 mg/kg
- Change in body weight [1]: 0.6 g mouse-1
- IC50 (L1210 [2]): 0.00102 µg/mL and 2.7 nM
- Optimal dose (M5076): 1 mg/kg
- Total dose (L1210 [3]): 0.5 mg/kg
- Mortality (L1210 [4]): 14 days
- Mortality (L1210 [5]): 16 days
- Median day of death (L1210 [6]): 14
- Total dose (L1210 [7]): 1 mg/kg
- Survivors (L1210 [8]): 0
- ILS at 0.25 mg/kg (L1210 [9]): 18%
- Optimal dose (P388 [10]): 0.75 mg/kg
- ILS at 0.75 mg/kg (P388 [11]): 68%
- Mortality (P388 [12]): 30 days
- Optimal dose (P388 [13]): 1 mg/kg
- Median day of death (P388 [14]): 18
- Mortality (P388 [15]): 27 days
- Survivors (P388 [16]): 0
- Survivors (P388 [17]): 0
- Median day of death (P388 [18]): 18.5
- Total dose (P388 [19]): 0.5 mg/kg
- Total dose (P388 [20]): 1 mg/kg
- Mortality (P388 [21]): 26 days
- Survivors (P388 [22]): 0
- Median day of death (P388 [23]): 19.5
- ILS at 0.25 mg/kg (P388 [24]): 58%
- ILS at 0.5 mg/kg (P388 [25]): 108%
- Toxicity [26]: 0
- Tumor burden [27]: 416
- Tumor burden [28]: 895 mg
- Tumor burden [29]: 1265 mg
